Screening data as filed in PubChem.
This is a sample that favours compounds with a hit; in the whole collection about 1.9% have one here.
CASP6 VEID inh: human caspase-6 inhibitors, primary screen, biochemical, VEID-R110 fluorescence, single point, set 2; inhibition, % at 12.5 µM; purified caspase-6, Z-VEID-R110 cleavage fluorescence; AID 686996, 2013; hit rate 0.53% among 350,000; P55212;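 active means mean inhibition across replicates at least about 35%, with every replicate also reaching that limit, limit read from the data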
NSD2 inh: NSD2 histone methyltransferase inhibitors, primary screen, biochemical, AlphaScreen, single concentration, set 2 | Histone-lysine N-methyltransferase NSD2 (Homo sapiens), O96028 | NSD2 peptide methylation, 120 min | inhibition, % at 12.5 µM | hit rate 0.54% among 310,000 | AID 743445, 2014; in the data active means inhibition above about 50%
Target sequence (O96028 whole entry, looked up): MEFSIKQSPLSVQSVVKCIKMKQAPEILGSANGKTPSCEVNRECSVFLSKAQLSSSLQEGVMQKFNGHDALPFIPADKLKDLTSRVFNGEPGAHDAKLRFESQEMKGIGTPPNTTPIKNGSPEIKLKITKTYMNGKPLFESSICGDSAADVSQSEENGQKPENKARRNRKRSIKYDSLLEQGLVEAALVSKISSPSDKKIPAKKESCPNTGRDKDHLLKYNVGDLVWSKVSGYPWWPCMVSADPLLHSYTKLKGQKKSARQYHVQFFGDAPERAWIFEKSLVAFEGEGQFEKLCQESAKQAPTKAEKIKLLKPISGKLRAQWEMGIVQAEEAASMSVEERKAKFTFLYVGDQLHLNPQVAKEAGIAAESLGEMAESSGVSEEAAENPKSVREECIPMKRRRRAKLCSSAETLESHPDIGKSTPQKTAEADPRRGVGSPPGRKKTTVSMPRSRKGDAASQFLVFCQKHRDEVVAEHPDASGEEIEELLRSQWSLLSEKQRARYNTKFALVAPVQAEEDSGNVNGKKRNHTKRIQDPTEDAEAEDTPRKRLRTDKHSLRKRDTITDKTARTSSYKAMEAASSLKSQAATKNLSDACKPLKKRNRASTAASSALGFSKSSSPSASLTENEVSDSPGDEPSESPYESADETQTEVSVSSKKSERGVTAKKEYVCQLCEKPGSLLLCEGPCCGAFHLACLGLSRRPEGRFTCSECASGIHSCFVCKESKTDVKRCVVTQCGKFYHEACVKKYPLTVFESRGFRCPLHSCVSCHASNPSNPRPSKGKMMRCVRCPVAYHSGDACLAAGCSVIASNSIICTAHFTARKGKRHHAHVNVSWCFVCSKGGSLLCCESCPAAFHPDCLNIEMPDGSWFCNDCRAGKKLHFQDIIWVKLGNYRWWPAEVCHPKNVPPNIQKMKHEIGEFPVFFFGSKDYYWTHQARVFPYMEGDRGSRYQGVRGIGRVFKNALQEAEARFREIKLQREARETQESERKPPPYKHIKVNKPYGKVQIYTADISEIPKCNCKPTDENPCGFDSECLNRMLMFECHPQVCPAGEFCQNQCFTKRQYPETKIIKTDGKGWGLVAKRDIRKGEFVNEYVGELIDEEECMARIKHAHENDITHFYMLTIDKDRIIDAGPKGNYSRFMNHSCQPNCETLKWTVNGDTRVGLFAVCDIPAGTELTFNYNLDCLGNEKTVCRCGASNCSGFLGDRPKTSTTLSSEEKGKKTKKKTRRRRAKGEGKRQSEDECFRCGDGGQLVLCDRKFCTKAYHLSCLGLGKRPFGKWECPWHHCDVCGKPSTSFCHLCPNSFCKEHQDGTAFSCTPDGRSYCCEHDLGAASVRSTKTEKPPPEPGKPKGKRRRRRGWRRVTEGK
UHRF1 binding: UHRF1 methylated DNA binding inhibitors, primary screen, counter-screen for MBD2 inhibitor project, biochemical, TR-FRET, human UHRF1, single concentration. E3 ubiquitin-protein ligase UHRF1 (Homo sapiens), Q96T88. hit rate 0.75% among 370,000. UHRF1 binding to methylated oligo. inhibition, % at 4.4 µM; in the data active means inhibition above about 21%;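 further: UHRF1 SRA domain binding a hemimethylated CpG hairpin DNA probe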
MBD2 DNA inh: inhibitors of MBD2 binding to methylated DNA, primary screen, biochemical, TR-FRET, DNA-binding domain, human. MBD2 binding to methylated oligonucleotide. inhibition, % at 4.4 µM. Methyl-CpG-binding domain protein 2 (Homo sapiens), Q9UBB5. hit rate 0.31% among 370,000; in the data active means inhibition above about 13%
LEDGF integ inh: blockers of LEDGF/p75-dependent integrase strand transfer – biochemical, TR-FRET, high throughput, primary screen; AID 743269, 2014; TR-FRET IN-LEDGF/p75 DNA integration, Eu/Cy5; inhibition, % at 3.7 µM; hit rate 0.64% among 370,000;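 active means inhibition above the screen-wide mean plus 3 SD, cut at about 13% in these data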;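 further: signal is the Cy5 over europium emission ratio at 671 and 618 nm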
TDP2 inh: human TDP2 enzyme inhibitors, primary screen, biochemical, epi absorbance, recombinant enzyme. inhibition, % at 12.8 µM. hit rate 0.34% among 370,000. T5PNP hydrolysis, p-nitrophenol absorbance 415 nm;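 active means inhibition above the mean of all tested compounds plus 3 SD, set per campaign, cut at about 25% in these data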
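Assay system: recombinant human TDP2 / Reagent: T5PNP substrate at 5 mM, a TopII-DNA adduct mimic / Measured by: epi absorbance from released p-nitrophenol / Evaluation: % inhibition relative to enzyme-containing and enzyme-free wells / Control set: enzyme-free and DMSO wells / Replicates: each compound tested once, singlicate / Schedule: enzyme reaction with compound for 2 h at 37 °C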
IN multimer act: HIV-1 IN multimer formation enhancers, counter-screen for LEDGF/p75 integration inhibitor project, biochemical, TR-FRET; TR-FRET HIV-1 integrase multimerization; AID 1053131, 2014; hit rate 17% among 2,000; shares compounds with LEDGF integ inh; activation, % at 7.7 µM; in the data active means activation above about 8.9%
TRFRET interf: TR-FRET optical interference artefacts, confirmation, artefact control for LEDGF/p75-dependent integration inhibitor project, biochemical, HIV-1 IN multimerization; 2,000 tested, under 10 active; inhibition, % at 7.7 µM; shares compounds with LEDGF integ inh; TR-FRET optical interference counterscreen; AID 1053135, 2014;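 active means inhibition above the mean over all tested compounds plus 3 SD, which no compound reached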
IN-LEDGF confirm: inhibitors of HIV-1 IN-LEDGF/p75 DNA integration, confirmation, biochemical, TR-FRET; hit rate 36% among 2,000; inhibition, % at 3.7 µM; shares compounds with LEDGF integ inh; TR-FRET LEDGF/p75-dependent HIV-1 integration; in the data active means inhibition above about 14%
Large screens that a line does not name were inactive (follow-up assays come after a bar, where shown).

Cc1cc2c(=O)cc(-c3ccccc3)oc2c(C(=O)O)c1C	none
C/C(=N\NC(=O)c1cc(O)ccc1O)c1cccc(NC(=O)c2ccc(Cl)cc2)c1	CASP6 VEID inh 53, LEDGF integ inh 41 | IN multimer act 19 | TRFRET interf inactive | IN-LEDGF confirm 16
Cc1ccc(N2CCN(c3ccc(NC(=O)CCC(=O)O)cc3)CC2)cc1	none (no result: CASP6 VEID inh)
O=C(Cn1cnc([N+](=O)[O-])n1)c1ccc(O)c(O)c1	CASP6 VEID inh 43, LEDGF integ inh 40 | IN multimer act 9.9 | TRFRET interf inactive | IN-LEDGF confirm 22
NS(=O)(=O)c1ccc2c(c1)C1C=CCC1C(C1CC=CCC1)N2 (configuration not stated)	LEDGF integ inh 21 (no result: CASP6 VEID inh) | IN multimer act inactive | TRFRET interf inactive | IN-LEDGF confirm inactive
CC(=O)Nc1ccc(Oc2cnccn2)cc1	LEDGF integ inh 29 (no result: CASP6 VEID inh) | IN multimer act inactive | TRFRET interf inactive | IN-LEDGF confirm inactive
Cc1c(C(=O)NCCC#N)sc(=O)n1Cc1ccc(C(=O)N(C)C)cc1	LEDGF integ inh 32 (no result: NSD2 inh) | IN multimer act inactive | TRFRET interf inactive | IN-LEDGF confirm inactive
COc1ccc(-c2cc(C(=O)Nc3cccc(O)c3)no2)cc1	LEDGF integ inh 38 | IN multimer act inactive | TRFRET interf inactive | IN-LEDGF confirm inactive
COc1ccc(Nc2ncc(C(=O)N3CCN(c4ccc(F)cc4)CC3)c3ccccc23)cc1	LEDGF integ inh 14.0 (no result: CASP6 VEID inh) | IN multimer act inactive | TRFRET interf inactive | IN-LEDGF confirm inactive
CN(C)c1ccc(N2C(=O)CSC2=S)cc1	LEDGF integ inh 21 | IN multimer act inactive | TRFRET interf inactive | IN-LEDGF confirm inactive
O=C(Cn1cnc([N+](=O)[O-])n1)c1ccccc1	none
CC1SC(=S)N(c2ccc(N(C)C)cc2)C1=O (configuration not stated)	LEDGF integ inh 20 | IN multimer act inactive | TRFRET interf inactive | IN-LEDGF confirm inactive
Cc1ccc(S(=O)(=O)NCC(=O)OC(C)C(=O)c2ccccc2)cc1 (configuration not stated)	LEDGF integ inh 23 | IN multimer act inactive | TRFRET interf inactive | IN-LEDGF confirm inactive
O=C(Cc1nnc(NC(=O)c2ccccc2)s1)N/N=C/c1ccc(O)cc1	none
C[C@@H]1CN([C@H](C)CO)C(=O)Cc2cc(NC(=O)Nc3ccc(C(F)(F)F)cc3)ccc2O[C@@H]1CN(C)Cc1ccc(-c2ccccc2)cc1	none (no result: NSD2 inh, UHRF1 binding, MBD2 DNA inh, LEDGF integ inh, TDP2 inh)
CC(=O)N1CCN(c2ccc(NCc3ccccc3)cc2)CC1	none (no result: CASP6 VEID inh)
COc1ccc2c(CC(=O)OCC(=O)Nc3ccc(C)cc3)coc2c1	none
CNC[C@@H]1Oc2c(NS(=O)(=O)c3cn(C)cn3)cccc2C(=O)N([C@H](C)CO)C[C@@H]1C	none (no result: NSD2 inh, UHRF1 binding, MBD2 DNA inh, LEDGF integ inh, TDP2 inh)
Cc1ccc(OCC(=O)N(Cc2ccccc2)c2ccccn2)cc1	LEDGF integ inh 51.9 | IN multimer act inactive | TRFRET interf inactive | IN-LEDGF confirm inactive
CC(C)[C@H](NC(=O)C1(c2ccccc2)CCN(C(=O)OC(C)(C)C)CC1)C(=O)O	none (no result: CASP6 VEID inh)
